Compound activity from PubChem.
Diaphorase act: compounds boosting diaphorase resazurin reduction – biochemical, uHTS, resorufin fluorescence, counter-screen for diaphorase-coupled primary assays, primary screen; Diaphorase/resazurin coupled assay, 16 min; active compounds read high; 1 = vehicle wells, 0 = NADH-free wells; activation factor at 20 µM; 0.005% of 190,000 active;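 active = diaphorase activity raised at least twofold by the compound at 20 µM; inactive = activation factor below 2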
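Material: Purified diaphorase enzyme from Clostridium kluyveri | Buffer or medium: 50 mM HEPES pH 7.4 with 4.542 mM MgCl2, 0.005% Tween 20 | Times: 16 min enzyme reaction, ambient temperature | Signal: Red resorufin fluorescence at 544/590 nm excitation/emission | Measure: Increased resorufin signal from activators or reducing compounds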
PfG6PD inh: PfG6PD enzyme inhibitors, primary screen, biochemical, fluorescence intensity, uHTS | glucose-6-phosphate dehydrogenase-6-phosphogluconolactonase (Plasmodium falciparum 3D7) | PfGluPho enzyme, NADPH resazurin-diaphorase fluorescence | inhibition, % at 20 µM | 0.78% of 350,000 active;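 active = inhibition reaching at least a set limit at 20 µM in the primary screen, cut at about 59% in these data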;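 note: 0% = DMSO wells with substrate and 100% = DMSO wells lacking glucose-6-phosphate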
G6PDH CS: L. mesenteroides G6PDH inhibitors, counter-screen for G6PDH-coupled screening assays, biochemical, Leuconostoc mesenteroides enzyme; inhibition, % at 5 µM; 0.12% of 200,000 active; Purified L. mesenteroides G6PDH, diaphorase/resazurin coupled fluorescence, 45 min; glucose-6-phosphate dehydrogenase [Leuconostoc mesenteroides]; in the data active = inhibition above about 50%
Diaphorase inh: diaphorase inhibitors and chemical oxidizers, primary screen, counter-screen for diaphorase-coupled primary assays, biochemical, uHTS, resorufin fluorescence | diaphorase resazurin-to-resorufin fluorescence, NADH, 16 min; bacterial (C. kluyveri) enzyme, not human | inhibition, % at 20 µM | 0.69% of 190,000 active;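 active = primary screen inhibition at 20 µM above a set limit, cut at about 50% in these data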;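 note: plate controls were DMSO with full reaction for no effect and wells lacking NADH for full effect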
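System: Bacterial diaphorase enzyme (C. kluyveri) | Incubation: 16-min room-temperature incubation before reading | Benchmarks: No-NADH positive control and DMSO neutral control | Measured by: Resorufin fluorescence 544/590 nm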
HKDC1 inh: HKDC1 hexokinase inhibitors, primary screen, biochemical, fluorescence, uHTS | AID 493160, 2011 | 0.16% of 340,000 active | inhibition, % at 20 µM | recombinant HKDC1, G6PDH/diaphorase resazurin coupled fluorescence;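 active = inhibition above about 35% when tested at 20 µM, limit read from the data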;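 note: plate controls were DMSO wells with enzyme for no effect and DMSO wells lacking enzyme for full effect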
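Test system: recombinant HKDC1 (HK5) hexokinase enzyme, produced in-house; Amount: enzyme 5 µg/mL final; Buffer or medium: Tris pH 8.0 buffer with MgCl2, Tween-20, BSA, BME; Reagent: glucose and ATP substrates; Doses: 20 µM test compound, 1% DMSO; Incubation: 90 min reaction incubation at room temperature, dark; Detection: resorufin fluorescence at 613 nm.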
PfGluPho conf: PfG6PD inhibitors, hit retest, confirmation, biochemical, fluorescence intensity, single concentration | shares compounds with PfG6PD inh | recombinant PfGluPho, NADPH-diaphorase-resazurin fluorescence | inhibition, % at 20 µM | 34% of 2,400 active;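 active = inhibition of at least 50% at 20 µM in any single replicate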;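 note: 0% = DMSO with substrate and 100% = DMSO lacking glucose-6-phosphate substrate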
Diaph ctr 10uM: diaphorase inhibitors and chemical oxidizers, confirmation, counter-screen for P. falciparum G6PD inhibitor project, biochemical, fluorescence intensity, 10 µM NADPH; shares compounds with PfG6PD inh; diaphorase-coupled resazurin reduction, NADPH 10 uM; inhibition, % at 20 µM; 39% of 820 active; AID 504862, 2011;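 active = average inhibition reaching 50% or more with the compound at 20 µM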;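 note: resorufin red fluorescence formed as diaphorase reduces resazurin using NADPH; 0% = DMSO with enzyme and 100% = DMSO without enzyme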
Diaph ctr 30uM: diaphorase inhibitors and chemical oxidizers, confirmation, counter-screen for P. falciparum G6PD inhibitor project, biochemical, fluorescence intensity, 30 µM NADPH. Diaphorase/resazurin coupled assay, resorufin fluorescence. inhibition, % at 20 µM. shares compounds with PfG6PD inh. 29% of 820 active. AID 504863, 2011;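 active = inhibition averaging 50% or more, tested at 20 µM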;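 note: 0% = DMSO with enzyme and 100% = DMSO wells lacking diaphorase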
* marks the source's active call; other numbers are inactive results; / = no result given. Rows were chosen to be rich in hits. Some 1.3% of all compounds tested hit in one or more screens of this group.

SMILES	Diaphorase act	PfG6PD inh	G6PDH CS	Diaphorase inh	HKDC1 inh	PfGluPho conf	others
COc1cc(OC)c(OC)cc1CNCCc1ccc2c(c1)OCO2	/	-10	/	/	-7	/
Cc1nc2c(=O)n(C)c(=O)nc-2n(C)n1	0.7	120*	68*	34	18	109*	Diaph ctr 10uM=98*;Diaph ctr 30uM=102*
COc1cc(O)c(C(=O)O)c(-c2cc(O)c(O)cc2C)c1	/	105*	/	/	1	107*	Diaph ctr 10uM=38;Diaph ctr 30uM=25
C[C@]12CC[C@@H]3c4ccc(O)c(O)c4CC[C@H]3[C@@H]1CC[C@@H]2O	0.3	100*	34	70*	1	93*	Diaph ctr 10uM=8;Diaph ctr 30uM=23
CCn1c(C)c(C(=O)Nc2ccc(OC)cc2)c2cc(OC)ccc21	/	66*	/	/	0	26
Cc1ccc(S(=O)(=O)N(C)N=O)cc1	/	3	/	/	-8	/
Oc1ccccc1Cl	/	5	/	/	-3	/
C=C1C(=O)O[C@@H]2C[C@@H](C)[C@@H]3C=CC(=O)[C@@]3(C)[C@@H](OC(=O)CC(=O)O[C@H]3[C@@H]4C(=C)C(=O)O[C@@H]4C[C@@H](C)[C@@H]4C=CC(=O)[C@]43C)[C@H]12	/	68*	/	/	16	56*	Diaph ctr 10uM=-6;Diaph ctr 30uM=-3
COC(=O)C1=C(c2ccc3ccccc3c2)C[C@@H]2CC[C@H]1N2C(=O)N1CCCC1	/	-10	/	/	-4	/
O=C1C(=O)c2ccccc2-c2ccccc21	0.8	117*	53*	24	31	97*	Diaph ctr 10uM=88*;Diaph ctr 30uM=90*
O=C1CCC2(O)C3Cc4ccc(O)c5c4C2(CCN3Cc2ccoc2)C1O5 (centres undefined)	/	15	/	/	/	/
COc1ccc2c(c1)C(NC(C)=O)CCc1cc(OC)c(OC)c(OC)c1-2 (centres undefined)	/	-8	/	/	-1	/
CS(=O)(=O)c1ccc(C2=C(CNC(=O)c3ccc([N+](=O)[O-])cc3)[C@H]3CC[C@@H](C2)N3CCOc2ccccc2)cc1	/	-13	/	/	/	/
COC(=O)C1=C(c2ccc(C(C)=O)cc2)C[C@@H]2CC[C@H]1N2C(=O)NCCOc1ccccc1Cl	/	-4	/	/	-6	/
CCCCCCCCn1sccc1=O	/	92*	/	/	7	78*	Diaph ctr 10uM=-9;Diaph ctr 30uM=-9
CCOC(=O)C(O)(c1ccc(NC(=O)c2ccc(Cl)c(Cl)c2)cc1)C(F)(F)F (centres undefined)	/	62*	/	/	-1	-27
O=C(c1cc([N+](=O)[O-])ccc1N1CCNCC1)N1CCOCC1	0.9	7	1	8	-9	/
CN(C)c1ccc(C=C2C(=O)NC(=S)NC2=O)cc1	/	69*	/	/	-4	41
CCOP(=O)(NC(C)C)Oc1ccc(SC)c(C)c1 (centres undefined)	/	-12	/	/	-2	/
C=C(C)C(Cc1c(OC)ccc(C(=O)/C=C/c2ccc(O)cc2)c1O)OO (centres undefined)	/	13	/	/	24	/
COC(=O)C12CCc3c(ccc4cc(OC)ccc34)C1=CC(=O)C2 (centres undefined)	/	71*	/	/	0	28
O=C1Nc2ccc(Br)cc2C(c2ccc(Cl)cc2)=NC1O (centres undefined)	/	100*	/	/	5	75*	Diaph ctr 10uM=83*;Diaph ctr 30uM=67*
CC1([N+](=O)[O-])COP(=O)(NC2CC2)OC1 (centres undefined)	/	-12	/	/	-7	/
O=C1NC(=O)N(c2ccc3c(c2)OCO3)C(=O)/C1=C/c1ccsc1	0.9	28	0	15	-8	/
CCN(C=C1CC2C3CC=C4CC(O)CCC4(C)C3CCC2(C)C1=O)CC (centres undefined)	/	-15	/	/	1	/
SMILES	Diaphorase act	PfG6PD inh	G6PDH CS	Diaphorase inh	HKDC1 inh	PfGluPho conf	others
CC1([N+](=O)[O-])COP(=O)(NC2CCCC2)OC1 (centres undefined)	/	-2	/	/	-6	/
COC(=O)C1=C(c2ccc(OC(F)(F)F)cc2)C[C@@H]2CC[C@H]1N2C(=O)N1CCC(O)CC1	/	-3	/	/	-5	/
O=C1NC(=O)N(c2ccc3c(c2)OCO3)C(=O)/C1=C/c1cccs1	0.8	67*	11	19	-3	45
Oc1ccc(O)c2c1C1(Cl)C(Cl)=C(Cl)C2(Cl)C1(Cl)Cl	/	73*	/	/	-2	12
O=C(c1cc(-c2ccc(Cl)cc2)n(-c2ccc(Cl)cc2Cl)n1)N1CCOCC1	0.8	82*	5	19	-3	25
CC1CCN(C(CC(=O)c2ccccc2)C(=O)c2ccccc2)CC1 (centres undefined)	/	94*	/	/	1	0
CC1=NN=C(c2ccc(N)cc2)c2cc3c(cc2C1)OCO3	/	44	/	/	15	9
CCCC(=O)NC1=C(N2CC2)C(=O)C(NC(=O)CCC)=C(N2CC2)C1=O	/	81*	/	/	10	94*	Diaph ctr 10uM=85*;Diaph ctr 30uM=82*
c1ccc(-c2nc(N3CCOCC3)s[n+]2-c2ccccc2)cc1	0.9	59*	-1	6	-12	73*	Diaph ctr 10uM=-24;Diaph ctr 30uM=-25
O=C1C(Br)C2CCC1C2C(=O)O (centres undefined)	/	8	/	/	/	/
CCOC(=O)C1(c2ccccc2)CCN(CCC(=O)Nc2cccc(Br)c2)CC1	/	17	/	/	5	/
Nc1ccc(C2(c3ccc(N)cc3)c3ccccc3-c3ccccc32)cc1	0.9	-19	4	7	-1	/
CCC(COC(=O)NC)NC(=O)Oc1cccc(C)c1 (centres undefined)	0.9	-24	6	9	0	/
Nc1ccc2c3c(cccc13)-c1ccccc1-2	/	79*	/	/	7	82*	Diaph ctr 10uM=-16;Diaph ctr 30uM=-8
CCOC(=O)C(O)(c1ccc(N(C)C(=O)c2ccc(Cl)c(Cl)c2)cc1)C(F)(F)F (centres undefined)	0.8	14	8	22	2	/
CNC(=O)Oc1cccc(-c2cn3cc(Cl)ccc3n2)c1	0.9	61*	0	5	-7	17
CNC(=O)Oc1ccc(-c2cn3cc(C)ccc3n2)cc1	0.9	62*	-1	8	17	47
NC1CCc2cc(O)c(O)cc2C1 (centres undefined)	/	69*	/	/	-1	76*	Diaph ctr 10uM=-2;Diaph ctr 30uM=6
CCCCOC1OCN(C2CCCCC2)CC1(C)C (centres undefined)	/	-12	/	/	/	/
Clc1ccc(-c2nc3ccc(Cl)cn3c2CN2CCOCC2)cc1	1	60*	10	0	-5	33
